One test addresses Pim-1 kinase (Homo sapiens, UniProt P11309). Kind of test: Pim-1 kinase inhibition, luminescent ADP-Glo kinase assay. Type of test: biochemical. (In general: ADP-Glo first removes unused ATP, then detects ADP through luciferase.)
Another test deals with PC3 cells. Kind of test: MTT cytotoxicity assay, PC3. The test is classed as cell-based. Particulars: Homo sapiens, PC-3, 24 h, read-out: IC50 PC3. An outline of the steps: (§1)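 Cells (ATCC via VACSERA) grown in RPMI-1640 with 10% FBS, penicillin 100 units/mL and streptomycin 100 μg/mL, 37 °C, 5% CO2. Seeded at 1.0 × 10^4 cells/well and held 48 h, then exposed to a range of test compound concentrations for 24 h. MTT (5 mg/mL solution) added for 4 h, formazan dissolved in DMSO, absorbance 570 nm. Run in triplicate; IC50 calculated. 5-FU reference.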
(In general: Tetrazolium assays rely on reduction of a dye to a coloured formazan, in cell work by metabolically active cells.)

The test system of a further test is HCT-116 cells. As to the kind of experiment: MTT cytotoxicity assay, HCT-116. Particulars: Homo sapiens, HCT-116, 24 h, read-out: IC50 HCT-116. The test is classed as cell-based. An outline of the steps: as §1
The next test concerns HepG2 cells. As to the kind of experiment: MTT cytotoxicity assay, HepG2. Type of test: cell-based. Particulars: Homo sapiens, HepG2, 24 h, read-out: IC50 HePG2. An outline of the steps:
as §1

The test system of another test is MCF-7 cells. Kind of test: MTT cytotoxicity assay, MCF-7. Type of test: cell-based. Conditions: Homo sapiens, MCF7, 24 h, read-out: IC50 MCF-7. A digest of the protocol:
as §1

Chain of Pim-1 kinase (P11309 whole entry): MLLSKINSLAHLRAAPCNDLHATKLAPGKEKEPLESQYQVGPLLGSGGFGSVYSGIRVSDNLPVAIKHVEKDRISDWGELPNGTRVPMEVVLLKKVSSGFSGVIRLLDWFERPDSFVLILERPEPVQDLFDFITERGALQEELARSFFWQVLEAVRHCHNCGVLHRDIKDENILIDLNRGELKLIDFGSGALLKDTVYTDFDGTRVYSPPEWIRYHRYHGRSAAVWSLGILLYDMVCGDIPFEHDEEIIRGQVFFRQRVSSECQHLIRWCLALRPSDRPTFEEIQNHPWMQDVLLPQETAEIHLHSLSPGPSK

By IC50 is commonly meant the concentration at which inhibition is half-maximal. Regarding `N#Cc1c(-c2cc3ccccc3nc2Cl)cc(-c2ccccc2)[nH]c1=O` [3a, 4-(2-Chloroquinolin-3-yl)-2-oxo-6-phenyl-1,2-dihydropyridine-3-carbonitrile], the IC50 was determined as 0.9 ± 0.04 µM against Pim-1 kinase; 26.9 ± 1.28 µM in the test with PC3 cells; 49.9 ± 2.36 µM in the test on HCT-116 cells; 11.6 ± 0.57 µM in the test on HepG2 cells; 60 ± 2.93 µM in the test with MCF-7 cells.

On to `N#Cc1c(-c2cc3ccccc3nc2Cl)cc(-c2cccc(N)c2)[nH]c1=O` [3b, 6-(3-Aminophenyl)-4-(2-chloroquinolin-3-yl)-2-oxo-1,2-dihydropyridine-3-carbonitrile], for which the IC50 against Pim-1 kinase was determined as 0.85 ± 0.04 µM; in the test on PC3 cells, 18.4 ± 0.89 µM; in the test with HCT-116 cells, 30.9 ± 1.52 µM; in the test on HepG2 cells it was 12.4 ± 0.59 µM; with MCF-7 cells, 42.4 ± 2.13 µM.

In the case of `COc1ccc(-c2cc(-c3cc4ccccc4nc3Cl)c(C#N)c(=O)[nH]2)cc1` [3c, 4-(2-Chloroquinolin-3-yl)-6-(4-methoxyphenyl)-2-oxo-1,2-dihydropyridine-3-carbonitrile], the IC50 at Pim-1 kinase turned out to be 0.79 ± 0.04 µM; in the test with PC3 cells it was 25.8 ± 1.3 µM; in the test on HCT-116 cells it was 18.3 ± 0.89 µM; with HepG2 cells, 14.1 ± 0.68 µM; in the test with MCF-7 cells it was 25.4 ± 1.2 µM.

As for `N#Cc1c(-c2cc3ccccc3nc2Cl)cc(-c2ccc(Br)cc2)[nH]c1=O` [3d, 6-(4-Bromophenyl)-4-(2-chloroquinolin-3-yl)-2-oxo-1,2-dihydropyridine-3-carbonitrile], the IC50 at Pim-1 kinase is 0.72 ± 0.03 µM; in the test on PC3 cells, 20.5 ± 0.97 µM; with HCT-116 cells it was 20 ± 0.99 µM; with HepG2 cells, 16.2 ± 0.77 µM; with MCF-7 cells, 19.9 ± 0.96 µM.

Consider `N#Cc1c(-c2cc3ccccc3nc2Cl)cc(-c2ccc(Cl)cc2Cl)[nH]c1=O` [3e, 4-(2-Chloroquinolin-3-yl)-6-(2,4-dichlorophenyl)-2-oxo-1,2-dihydropyridine-3-carbonitrile], for which the 50% inhibitory concentration (IC50) worked out at 2.31 ± 0.11 µM against Pim-1 kinase; 25.9 ± 1.25 µM in the test with PC3 cells; 50.7 ± 2.5 µM in the test with HCT-116 cells; 11.6 ± 0.57 µM in the test with HepG2 cells; 45.9 ± 2.18 µM with MCF-7 cells.

In the case of `N#Cc1c(-c2cc3ccccc3nc2Cl)cc(-c2ccccc2)nc1Cl` [4a, 2-Chloro-4-(2-chloroquinolin-3-yl)-6-phenylnicotinonitrile], the IC50 came out at 1.24 ± 0.06 µM against Pim-1 kinase; 35.3 ± 1.67 µM in the test on PC3 cells; 50 ± 2.44 µM with HCT-116 cells; 10 ± 0.49 µM in the test on HepG2 cells; 75.7 ± 3.74 µM in the test on MCF-7 cells. The “fold less potent than quercetagetin (Pim-1 inhibition)” value at Pim-1 kinase is “about 2 fold”.

Consider `N#Cc1c(-c2cc3ccccc3nc2Cl)cc(-c2cccc(N)c2)nc1Cl` [4b, 6-(3-Aminophenyl)-2-chloro-4-(2-chloroquinolin-3-yl) nicotinonitrile], for which the concentration for half-maximal inhibition (IC50) against Pim-1 kinase was found to be 0.63 ± 0.03 µM; in the test with PC3 cells, 15 ± 0.74 µM; with HCT-116 cells, 20.2 ± 0.96 µM; in the test with HepG2 cells, 12 ± 0.59 µM; in the test on MCF-7 cells, 19.2 ± 0.94 µM.

For `COc1ccc(-c2cc(-c3cc4ccccc4nc3Cl)c(C#N)c(Cl)n2)cc1` [4c, 2-Chloro-4-(2-chloroquinolin-3-yl)-6-(4-methoxyphenyl) nicotinonitrile], the IC50 against Pim-1 kinase is 0.61 ± 0.03 µM; in the test with PC3 cells, 13.6 ± 0.67 µM; with HCT-116 cells, 7.15 ± 0.35 µM; in the test with HepG2 cells, 8.02 ± 0.38 µM; with MCF-7 cells, 15.7 ± 0.78 µM.

For `N#Cc1c(-c2cc3ccccc3nc2Cl)cc(-c2ccc(Br)cc2)nc1Cl` [4d, 6-(4-Bromophenyl)-2-chloro-4-(2-chloroquinolin-3-yl) nicotinonitrile], the IC50 at Pim-1 kinase was 0.46 ± 0.02 µM; with PC3 cells, 14.1 ± 0.7 µM; in the test on HCT-116 cells it was 8.35 ± 0.42 µM; in the test on HepG2 cells, 6.95 ± 0.34 µM; in the test on MCF-7 cells, 8.5 ± 0.42 µM. Besides, at Pim-1 kinase, the “times more potent than A (Pim-1 inhibition)” value worked out at 2 times.

Consider `N#Cc1c(-c2cc3ccccc3nc2Cl)cc(-c2ccc(Cl)cc2Cl)nc1Cl` [4e, 2-Chloro-4-(2-chloroquinolin-3-yl)-6-(2,4-dichlorophenyl) nicotinonitrile], for which the half-maximal inhibitory concentration (IC50) worked out at 1.42 ± 0.07 µM on Pim-1 kinase; 35.1 ± 1.73 µM in the test with PC3 cells; 65.1 ± 3.08 µM with HCT-116 cells; 11.5 ± 0.56 µM in the test on HepG2 cells; 55.5 ± 2.71 µM with MCF-7 cells. Moreover, the “fold less potent than quercetagetin (Pim-1 inhibition)” value on Pim-1 kinase is listed as approximately 2.5 fold.

`O=c1[nH]cc(F)c(=O)[nH]1` [5-FU, 5-fluorouracil, reference compound]: the concentration for half-maximal inhibition (IC50) in the test on PC3 cells came out at 10.3 ± 0.5 µM; with HCT-116 cells, 8.01 ± 0.39 µM; with HepG2 cells, 9.42 ± 0.46 µM; in the test with MCF-7 cells it was 7.75 ± 0.37 µM.

The values are drawn from publication PMC10249106 (ACS Omega, 2023).
